Active and inactive are the calls of the source. The calls are words filed in the database; no cut-off is given here.
Experiments:
Type in all cases: functional
[1] = Growth inhibition of human A375-C5 cells after 48 hrs by SRB assay; conditions: A375-C5, 48 h
Method in brief: (§1)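 Cells seeded to stay in exponential growth (MCF-7 and NCI-H460 5.0 × 10³ cells/well, A375-C5 7.5 × 10³ cells/well) and left to adhere overnight. Then 48 h exposure to five serial dilutions (1:2 or 1:3) from DMSO stocks diluted in medium; DMSO vehicle control maximum 0.25%. TCA fixation, SRB staining, Tris solubilisation, absorbance at 492 nm. GI50 taken from dose–response curves as 50% inhibition of net growth. Mean ± SEM of ≥3 independent experiments, in duplicate.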

NCI-H460 = experiment: Growth inhibition of human NCI-H460 cells after 48 hrs by SRB assay; conditions: NCI-H460, 48 h; method in brief: as §1
MCF7 [2] = experiment: Growth inhibition of human MCF7 cells after 48 hrs by SRB assay; conditions: MCF7, 48 h; method in brief: as §1
MCF7 [3] = experiment: Induction of apoptosis in human MCF7 cells at 9.1 uM by annexinV-propidium iodide staining-based flow cytometric analysis (reference value: 11.1%)
Method in brief: (§2)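 MCF-7 handled as for the cell-cycle study: 48 h exposure at the stated concentration, with untreated cells and a highest-level DMSO control. Harvested cells stained with annexin V-FITC/PI per kit instructions. Flow cytometry with ≥20,000 events per sample; apoptosis given as % of total cells. Mean ± SEM of three experiments (DMSO control two); unpaired t-test against untreated cells.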

MCF7 [4] = experiment: Induction of apoptosis in human MCF7 cells at 4.1 uM by annexinV-propidium iodide staining-based flow cytometric analysis (reference value: 11.1%); method in brief: as §2
MCF7 [5] = experiment: Induction of apoptosis in human MCF7 cells at 10.5 uM by annexinV-propidium iodide staining-based flow cytometric analysis (reference value: 11.1%); method in brief: as §2
MCF7 [6] = experiment: Induction of apoptosis in human MCF7 cells at 8 uM by annexinV-propidium iodide staining-based flow cytometric analysis (reference value: 11.1%); method in brief: as §2
MCF7 [7] = experiment: Cell cycle arrest in human MCF7 cells assessed as accumulation at sub-G1 phase at 8 uM after 48 hrs by propidium iodide staining-based flow cytometric analysis
Method in brief: (§3)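 MCF-7 plated in 6-well plates (5.0 × 10³ cells/well) and held 24 h at 37 °C. Exponentially growing cells then exposed 48 h at the single concentration stated. Untreated and highest-level DMSO controls included. Fixation in 70% ethanol at 4 °C for ≥12 h, then PBS with 0.1 mg/mL RNase A and 5 µg/mL PI. DNA content by flow cytometry, ≥20,000 events; sub-G1 fraction scored after debris exclusion. Mean ± SEM of three experiments; unpaired t-test versus untreated cells.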

MCF7 [8] = experiment: Induction of apoptosis in human MCF7 cells at 7.8 uM by annexinV-propidium iodide staining-based flow cytometric analysis (reference value: 11.1%); method in brief: as §2
MCF7 [9] = experiment: Cell cycle arrest in human MCF7 cells assessed as accumulation at sub-G1 phase at 7.8 uM after 48 hrs by propidium iodide staining-based flow cytometric analysis; method in brief: as §3
MCF7 [10] = experiment: Cell cycle arrest in human MCF7 cells assessed as accumulation at sub-G1 phase at 7.3 uM after 48 hrs by propidium iodide staining-based flow cytometric analysis relative to control; method in brief: as §3
MCF7 [11] = experiment: Induction of apoptosis in human MCF7 cells at 7.3 uM by annexinV-propidium iodide staining-based flow cytometric analysis (reference value: 11.1%); method in brief: as §2
MCF7 [12] = experiment: Induction of apoptosis in human MCF7 cells at 7.1 uM by annexinV-propidium iodide staining-based flow cytometric analysis (reference value: 11.1%); method in brief: as §2

Structure (SMILES)	GI50 (NCI-H460) [µM]	GI50 (MCF7 [2]) [µM]	GI50 [1] [µM]	other results
COc1ccc(C2CC(=O)c3ccc(O)c(C)c3O2)c(OC)c1 (stereo unspecified)	> 150	12.5	> 150	–
COc1cccc2c1C(=O)c1c(O)c3c(c(O)c1C2=O)C[C@@](O)(C(=O)CO)C[C@@H]3O[C@H]1C[C@H](N)[C@H](O)[C@H](C)O1 [DOXORUBICIN]	0.086	0.0688	0.0915	–
CCCc1c(O)ccc(C(=O)/C=C/c2cc(OC)c(OC)c(OC)c2)c1O	8.3	4.1	8.2	Activity (MCF7 [4]): 14%
Cc1c(O)ccc(C(=O)/C=C/c2ccc(Cl)cc2Cl)c1O	22.5	10.5	21.4	Activity (MCF7 [5]): 16.6%
Cc1c(O)ccc(C(=O)/C=C/c2ccc(Cl)cc2)c1O	43	34.5	41.6	–
O=C(/C=C/c1ccc(OCc2ccccc2)cc1)c1ccc(O)cc1O	10.5	8	9	Activity (MCF7 [6]): 15.4%; Activity (MCF7 [7]): Active
CCCc1c(O)ccc2c1OC(c1cc(OC)c(OC)cc1OC)CC2=O (stereo unspecified)	47	18.8	32	–
CCCc1c(O)ccc(C(=O)/C=C/c2ccccc2Cl)c1O	12.5	7.1	14.2	Activity (MCF7 [12]): 14.8%
Cc1c(O)ccc(C(=O)/C=C/c2ccc(C(F)(F)F)cc2)c1O	20.3	19.3	24.7	–

Now from value to compound, other results behind:

GI50 (NCI-H460) [µM]	GI50 (MCF7 [2]) [µM]	Structure (SMILES)	GI50 [1] [µM]	other results
24.5	9.1	CCCc1c(O)ccc(C(=O)/C=C/c2cc(OC)c(OC)cc2OC)c1O	23	Activity (MCF7 [3]): 13.3%
37	19.5	COc1ccc(/C=C/C(=O)c2ccc(O)cc2O)c(OC)c1	30.3	–
8.2	7.8	COc1cc(/C=C/C(=O)c2ccc(O)cc2O)cc(OC)c1OC	8.1	Activity (MCF7 [8]): 20%; Activity (MCF7 [9]): Active
60	31.8	COc1cc(OC)c(OC)cc1/C=C/C(=O)c1ccc(O)cc1O	34.8	–
> 150	32.7	COCOc1ccc(/C=C/C(=O)c2ccc(O)c(C)c2O)c(OCOC)c1	> 150	–
24.7	13.3	CCCc1c(O)ccc(C(=O)/C=C/c2ccc(OC)cc2)c1O	46.3	–
15.3	7.3	O=C(/C=C/c1ccc(F)cc1)c1ccc(O)cc1O	14.1	Activity (MCF7 [10]): 11%; Activity (MCF7 [11]): 23.9%
24.3	18.2	CCCc1c(O)ccc(C(=O)/C=C/c2ccc(OCOC)cc2OCOC)c1O	35	–
